Compound activity: PubChem BioAssay, several laboratories
T cruzi repl: inhibitors of intracellular T. cruzi growth, primary screen, luminescence, NIH3T3 host cells | inhibition, % (no concentration beside the values) | hit rate 1.4% among 300,000 | T. cruzi beta-gal in NIH3T3, 90 h;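 active means mean inhibition across valid replicates above about 55%, limit read from the data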;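 further: signal also drops with host cell toxicity which is not excluded here; 0% = plate median of DMSO wells and 100% = zero luminescence signal; higher percent means less beta-gal luminescence so fewer parasites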
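System: NIH/3T3 fibroblasts plus reporter T. cruzi. Medium: DMEM plus 2% FBS. Probe or stimulus: 5000 reporter trypomastigotes per well. Compound: single 50 nL compound addition per well in DMSO. Incubation: co-culture of at least 90 h after 3 h attachment. Detection: GalScreen β-gal luminescence, detergent lysis, 60 min. Evaluation: parasite load inhibition, %.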
Lmaj promast: Leishmania major promastigote growth inhibition, primary screen; Leishmania major promastigotes, resazurin fluorescence viability; inhibition, % at 10 µM; hit rate 9% among 200,000; AID 1063, 2008; in the data active means inhibition above about 50%;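 further: promastigotes grown with compound for 44 hours at 28 °C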
Dynein transport: inhibitors of GR-EGFP nuclear translocation, primary screen, dynein cargo transport inhibitor project, imaging, high-content, 3617.4 mouse cells; test concentration mostly 20 µM; stimulated with dexamethasone, 1 µM; hits give low values; z-score, hits read low; hit rate 0.47% among 220,000;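 active means plate z-score of nuclear minus cytoplasmic receptor signal below a set negative limit, without overly bright fluorescence or cell loss, cut at about -3.5 in these data, passing the limit was not always enough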;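 further: z-score of nuclear minus cytoplasmic ring GR-EGFP intensity difference per well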
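Buffer or medium: tetracycline-free induction medium containing charcoal-stripped FBS / Reagent: dexamethasone agonist, 1.0 µM final, for 30 min / Technique: automated 10x imaging of fixed Hoechst-stained cells / Times: induction 48 h, compound 1 h, agonist 30 min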
CHOP inh: inhibitors of CHOP promoter induction, primary screen, cell-based, unfolded protein response, luciferase reporter. CHO-K1 CHOP-promoter luciferase, tunicamycin-induced, 15-18 h. hit rate 3.8% among 220,000. inhibition, % at 10 µM. AID 2732, 2010;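 active means compounds that reduced the stress-induced luciferase reporter signal by more than about 70% of percent inhibition, limit read from the data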;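 further: 0% = tunicamycin plus vehicle and 100% = wells without tunicamycin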
UPR XBP1 act: activators of adaptive XBP1 UPR arm, primary screen, cell-based, CHO-XBP1 luciferase reporter, luminescence, uHTS | IRE1-XBP1 UPR activation; percent of tunicamycin response, DMSO as zero | activation, % at 20 µM | hit rate 0.33% among 330,000 | AID 463104, 2010;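 active means versus positive control, 20 µM dose yields 30% or more activation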;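 further: 100% = tunicamycin at 10 µg/mL and 0% = DMSO only wells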
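incubation = overnight seeding at 37 °C, 6 h compound treatment at 37 °C | assay system = CHO-XBP1 cells stably carrying IRE1-XBP1-driven luciferase reporter | input = 1000 cells per well | detection = luciferase luminescence | dosing = single point, 20 µM final compound, 1% DMSO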
UPR CHOP act: activators of apoptotic CHOP UPR arm, primary screen, cell-based, CHO-CHOP luciferase reporter, luminescence, uHTS | hit rate 0.34% among 330,000 | UPR activation; percent of tunicamycin response over DMSO baseline | activation, % at 10 µM | AID 449763, 2010;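 active means at 10 µM dose, activation of 40% or more, normalized to positive control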;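 further: 100% = tunicamycin at 10 µg/mL and 0% = DMSO alone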
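Test system: CHO CHOP reporter cells. Input: 500 CHO-CHOP cells per well. Medium: F12 with 10% FBS. Technique: luciferase luminescence. Measure: percent activation relative to tunicamycin control. Dosing: 10 µM compound, 0.5% DMSO. Timing: 16-18 h cell attachment, then 6 h compound exposure, 37 °C.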
Starred values were filed as active, the others as inactive. The sample as a whole holds a higher share of hits than the screen did.

For CCCCC(NC(=O)c1ccccc1)C(=O)OCC(=O)N1c2ccccc2Sc2ccccc21 (configuration not stated) the results were T cruzi repl 34.0, Lmaj promast 75.0*, Dynein transport 1.24, CHOP inh -1.8, UPR XBP1 act 1.8 and UPR CHOP act -0.5.
Screening Cc1cc2nc(C3CCN(CC4COc5ccccc5O4)CC3)[nH]c2cc1C (configuration not stated) returned T cruzi repl -21.3, Lmaj promast 90.7*, Dynein transport -0.477, CHOP inh 41.2, UPR XBP1 act 1.7 and UPR CHOP act 1.4.
Cc1c(C)c2ccc(OCC(=O)Nc3ccc(S(N)(=O)=O)cc3)c(C)c2oc1=O was read as T cruzi repl 6.6, UPR XBP1 act -1.5 and UPR CHOP act -0.8.
`CC(C)N(C(=O)N1CCN(c2ccnc3cc(Cl)ccc23)CC1)C(C)C` gave T cruzi repl 6.5, UPR XBP1 act -1.8 and UPR CHOP act 0.0.
NS(=O)(=O)c1ccc(CNC(=O)c2cc(-c3cccnc3)nc3ccc(Br)cc23)cc1 was read as T cruzi repl -2.1, UPR XBP1 act -2.9 and UPR CHOP act 1.7.
Screening Cc1ccc(NC(=S)N2CCCCC2CO)cc1C (configuration not stated) returned T cruzi repl -19.8, Lmaj promast 3.5, Dynein transport -0.868, CHOP inh 47.7, UPR XBP1 act 1.5 and UPR CHOP act 0.7.
Cc1cc(F)ccc1S(=O)(=O)N1CCCOC1CNC(=O)C(=O)NCc1ccncc1 (configuration not stated) was read as T cruzi repl 10.2, UPR XBP1 act -4.0 and UPR CHOP act -0.1.
For COc1ccccc1/C=N/Nc1cc(N(C)C)nc(N(C)C)n1 the results were T cruzi repl 43.5, Lmaj promast 83.6*, Dynein transport 2.6, CHOP inh 10.0, UPR XBP1 act -1.0 and UPR CHOP act -2.1.
`Brc1csc(/C=N/Nc2nc3ccccc3s2)c1` gave T cruzi repl 8.9, Lmaj promast -0.5, Dynein transport 0.88, CHOP inh 68.2, UPR XBP1 act 3.6 and UPR CHOP act 7.2.
Screening N#Cc1c(Nc2ccccc2)sc(C(=O)c2ccc(F)cc2)c1N returned T cruzi repl 3.6, Lmaj promast 65.5*, Dynein transport 0.441, CHOP inh 16.8, UPR XBP1 act 1.1 and UPR CHOP act 0.2.
O=C(NCc1ccncc1)C(=O)NCC(c1ccccc1)c1ccccc1 was read as T cruzi repl 1.6, Lmaj promast 57.5*, Dynein transport -0.388, CHOP inh -5.2, UPR XBP1 act -1.4 and UPR CHOP act 1.5.
Screening C[N+](C)(C)CCC(=O)c1cccc2ccccc12 returned CHOP inh 4.8.
`COc1ccc(F)cc1S(=O)(=O)NCc1cc(=O)n(C)c(=O)n1C` gave T cruzi repl -2.5, UPR XBP1 act -3.2 and UPR CHOP act -2.3.
`CCOC(=O)c1ccc(NS(=O)(=O)c2c(C)[nH]c(C)c2C(=O)N2CCCCC2)cc1` gave T cruzi repl 9.2, UPR XBP1 act 4.5 and UPR CHOP act -0.5.
For Cc1ccc2nc(SCC(=O)c3ccc4c(c3)OCO4)[nH]c2c1 the results were T cruzi repl 8.4, Lmaj promast 83.7*, Dynein transport -0.511, CHOP inh 37.7, UPR XBP1 act 0.0 and UPR CHOP act 1.3.
For COC(=O)c1ccc(C(C(=O)NC2CCCCC2)N(Cc2ccccc2)C(=O)Cc2cccs2)cc1 (configuration not stated) the results were T cruzi repl 1.9, Lmaj promast 99.2*, Dynein transport 2.25, CHOP inh -4.8, UPR XBP1 act -1.8 and UPR CHOP act -3.6.
Screening O=C(NC1CCCCC1)C(c1cccnc1)N(C(=O)CCl)c1ccccc1Cl (configuration not stated) returned T cruzi repl -9.3, Lmaj promast 68.1*, Dynein transport -0.404, CHOP inh 4.6, UPR XBP1 act -0.1 and UPR CHOP act 0.3.
Screening CCOc1cc(/C=N/Nc2nc(C)cc(=O)[nH]2)ccc1O returned T cruzi repl -7.1, UPR XBP1 act -1.6 and UPR CHOP act 0.3.
Screening COc1cc(NC(=O)CCCN2C(=O)NC(C)(C)C2=O)cc(OC)c1 returned UPR XBP1 act -1.3 and UPR CHOP act 0.1.
`Cc1ccc(C(=O)NC(=S)NCCCN2CCOCC2)cc1` gave T cruzi repl 11.4, Lmaj promast 64.6*, Dynein transport 0.461, CHOP inh 3.7, UPR XBP1 act 5.8 and UPR CHOP act -0.6.
CCn1cc(CN2CCCC(CNS(=O)(=O)c3ccc(OC)cc3)C2)cn1 (configuration not stated) was read as T cruzi repl 44.7, UPR XBP1 act -5.1 and UPR CHOP act 0.8.
`Cc1cnc(NC(=O)CCCSc2nc3ccccc3s2)s1` gave T cruzi repl 1.1, Lmaj promast -3.3, Dynein transport 0.195, CHOP inh 76.5*, UPR XBP1 act 1.1 and UPR CHOP act 0.8.
Screening CC1(C)Cc2c(cnn2-c2ccccc2)C(NC(=O)CCCn2cncn2)C1 (configuration not stated) returned T cruzi repl -20.2, UPR XBP1 act -6.6 and UPR CHOP act 4.0.
Screening O=C(Cn1c(=O)oc2cc(S(=O)(=O)N3CCOCC3)ccc21)N1CCc2ccccc2C1 returned Lmaj promast -2.9, Dynein transport 2.09, CHOP inh 9.4, UPR XBP1 act -4.0 and UPR CHOP act 1.4.
`N#Cc1cn(CCOc2ccccc2F)c2ccccc12` gave T cruzi repl -0.8, Lmaj promast 4.0, Dynein transport -0.0818, CHOP inh 74.1*, UPR XBP1 act 4.5 and UPR CHOP act 3.1.
Screening COc1ccc(C(=O)C2CCCN(S(=O)(=O)c3ccccc3F)C2)c(C)c1 (configuration not stated) returned T cruzi repl 3.3, UPR XBP1 act -1.6 and UPR CHOP act 0.5.
`Cc1ccc(NC(=S)NCC(C)C)cc1` gave T cruzi repl -15.6, Lmaj promast 78.0*, Dynein transport 1.44, CHOP inh 23.2, UPR XBP1 act -0.9 and UPR CHOP act 2.8.
